# STAT1 blocker – inhibitors of IFN-gamma induced STAT1 signaling; inhibition, % at 5.5 µM; hit rate 0.35% among 200,000; NIH 3T3 STAT1-luciferase reporter, luminescence;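 active means inhibition above a set limit, the mean inhibition across all tested compounds plus 3 SD, cut at about 34% in these data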;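 further: 0% = IFN-gamma with DMSO and 100% = IFN-gamma with 300 µM nifuroxazide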
# APP 5'UTR act – activates APP 5'UTR luciferase reporter. SH-SY5Y APP 5'UTR luciferase reporter, luminescence; zero percent = DMSO vehicle wells. activation, % at 2 µM. hit rate 1% among 190,000;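 active means activation above a set limit, based on mean plus 3 SD of controls, cut at about 140% in these data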
# STAT1 act – activators of IFN-gamma induced STAT1 signaling; AID 932; hit rate 2.6% among 200,000; NIH 3T3 STAT1-luciferase reporter, luminescence; 100% = IFN-gamma alone, no compound; activation (% of control), % at 5.5 µM;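 active means activation above the screen-wide mean activation plus 3 SD, cut at about 130% in these data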;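 further: raw ratio to IFN-gamma control signal so 100% means no change and 0% no light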
# NF-kB expr up – NF-kB expression increase, human neuronal cells; hit rate 1.6% among 190,000; fold change at 12.5 µM; NF-kB reporter expression; active compounds read high; in the data active means fold change above about 3.3
# STAT3 activator – STAT3 signaling activation. U3A cells, IL-6 STAT3-luciferase reporter, luminescence; 100% = signal with IL-6 EC80 alone. activation (% of control), % at 5.6 µM. hit rate 0.91% among 190,000;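 active means activation above the screen-wide mean of compound activation plus 3 SD, cut at about 130% in these data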;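 further: 0% = background luminescence of wells with medium and substrate only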
#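 Material: STAT1-lacking human U3A cells, STAT3 luciferase reporter | Benchmarks: IL-6-only wells as 100% reference | Probe or stimulus: IL-6 (33 ng/mL) | Timing: Compound 1 h, then IL-6 6 h at 37 °C | Detection: Luminescence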
# STAT3 inh – STAT3 signaling inhibition; U3A cells, IL-6 STAT3-luciferase reporter, luminescence; host cell line lacks STAT1; inhibition, % at 5.5 µM; hit rate 0.89% among 190,000;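 active means inhibition above the mean inhibition across all screened compounds plus 3 SD, cut at about 44% in these data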;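 further: 0% = DMSO only wells and 100% = 100 µM nifuroxazide control wells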
# STAT1 activ conf – confirmation of STAT1 signaling activators; shares compounds with STAT1 act; hit rate 97% among 1,200; activation (% of control), % at 5.7 µM; NIH 3T3 STAT1-luciferase reporter, IFN-gamma potentiation, luminescence; 100% = IFN-gamma EC80 alone, no compound; AID 1262;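 active means activation above a set limit carried over from the earlier primary STAT1 screen, cut at about 140% in these data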;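 further: simple ratio to median IFN-gamma plus DMSO wells so 0% means no light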
# NFkB act – counter-screen for STAT1 activators: NF-kappaB activation | shares compounds with STAT1 act | HEK293T NF-kB luciferase reporter, TNF-alpha stimulated, luminescence; 100% = TNF-alpha with vehicle only | activation (% of control), % at 5.7 µM | hit rate 43% among 1,200 | AID 1306;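 active means activation above the mean of solvent-only control wells plus 3 SD, set per campaign, cut at about 130% in these data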;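 further: TNF-alpha given at a submaximal dose yielding about 80% of full reporter signal; values are well signal over median control so 100% means no change and 0% no light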
# STAT3 act STAT1c – counter-screen for STAT1 activators: human STAT3 activation; activation (% of control), % at 5.7 µM; U3A cells STAT3-luciferase reporter, IL-6, luminescence; cells lack STAT1; 100 = IL-6 alone, no compound effect; hit rate 46% among 1,200; shares compounds with STAT1 act;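 active means activation above the solvent-only control well mean plus 3 SD, set per plate batch, cut at about 110% in these data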;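 further: 0% = no luminescence and 100% = median IL-6 plus DMSO wells; higher means more STAT3 reporter activation so hits are non-selective activators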
# * = called active by the depositor; nt = no result shown. An excerpt weighted towards active compounds, which were near 4.9% of everything screened.
SMILES,STAT1 blocker,APP 5'UTR act,STAT1 act,NF-kB expr up,STAT3 activator,STAT3 inh,STAT1 activ conf,NFkB act,STAT3 act STAT1c
COc1ccc(/C=N/NC(=O)c2[nH]ncc2Br)c(OC)c1,-55,26,155*,1.8,103,6,162*,122,114*
O=C(Nc1ccc(Cl)cc1)/C(=C/c1ccc([N+](=O)[O-])cc1)c1nc2ccccc2s1,-18,-96,114,nt,119,-16,nt,nt,nt
COc1ccc(N(CC(=O)Nc2nccs2)S(=O)(=O)c2c(C)[nH]c(=O)[nH]c2=O)cc1,1,14,99,1.2,101,7,nt,nt,nt
Cc1ccc(NC(=O)COc2ccc(Br)cc2CO)cc1,-16,-3,110,1.4,90,13,nt,nt,nt
Cc1cc(NC(=S)NC(=O)/C=C/c2ccc(S(=O)(=O)N3CCOCC3)cc2)ccc1Br,0,2,97,0.82,102,2,nt,nt,nt
NC1=NC(=O)C2(COC(c3cccnc3)OC2)S1 (stereo not drawn),-9,-24,108,1.2,102,5,nt,nt,nt
O=[N+]([O-])c1ccccc1OCCCn1cnc2ccccc21,-79,130,169*,4.1*,104,0,188*,132,106
Oc1ccc(-c2cccc(-c3ccc(O)cc3)n2)cc1,-14,27,113,1.5,89,14,nt,nt,nt
COc1ccc(-c2cc(=NC(CC(C)C)C(=O)O)c3cc(C)ccc3o2)cc1 (stereo not drawn),-63,126,156*,4.3*,90,16,144*,136*,108
CC(C)c1ccc(NC(=O)N2CCc3ccccc3C2)cc1,-62,86,156*,3,114,-9,148*,131,120*
CSc1ccc(/C=N/NC(=O)CNc2cccc3ccccc23)cc1,-1,9,101,1.1,121,-25,nt,nt,nt
Cc1occc1C(=O)Nc1ccc2c(c1)CCC2,-61,144*,156*,4.7*,96,4,176*,130,109
O=c1cc(-c2ccc(O)cc2)oc2ccccc12,-60,39,154*,2.6,93,10,154*,118,125*
Cc1ccc(/C(N)=N/OC(=O)c2ccc(C)cc2Cl)cc1,-72,162*,164*,1.6,67,41,207*,97,81
Cc1ccc(N=C/C(C(=O)C(F)(F)F)=C(\O)c2ccco2)cc1Cl,-92,136*,183*,6.1*,100,2,221*,125,144*
Clc1cccc(-c2cc3nc4c(c(NCc5ccco5)n3n2)CCCC4)c1,-59,131,154*,2,93,14,242*,145*,113*
O=C(O)c1ccc(/C=N/Nc2ccc(C(F)(F)F)cn2)cc1,-59,138*,155*,3.9*,102,5,210*,129,124*
COc1cccc(NC(=O)CCNC(=O)Cn2ccc3ccccc3c2=O)c1,0,-3,95,1.2,105,-4,nt,nt,nt
COCCNc1nc(-c2cc3ccccc3o2)cs1,-103,180*,194*,8.1*,94,6,230*,125,105
O=C(NN=C1CCCC1)c1cccs1,-64,88,156*,1.1,112,-14,114,109,100
Cc1nc2ccc(S(=O)(=O)NCC(=O)Nc3cccc(F)c3)cc2s1,2,23,97,1.2,98,6,nt,nt,nt
COC(=O)c1ccc(COc2ccccc2/C=C(\C#N)C(=O)Nc2c(C)cccc2C)cc1,-2,-21,102,1.3,108,-12,nt,nt,nt
